Laboratory results: ChEMBL document CHEMBL1128391, “Investigation of the configurational and conformational influences on the hormonal activity of 1,2-bis(2,6-dichloro-4-hydroxyphenyl)ethylenediamines and of their platinum(II) complexes. 1. Synthesis, estradiol receptor affinity, and estrogenic activity of diastereomeric [N-alkyl- and …” (J Med Chem, 1995)

Legend:
Assay type in all cases: functional
[1] = target: T1, Estrogen receptor (Mus musculus) (UniProt O08537+P19785); assay: Estrogenic effect in uterotrophic assay in mice at 10 nM/animal dose
How it was run: (§1)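 Immature female NMRI mice (20 days old, 10–12 g, six per group) given test compound sc once daily for three consecutive days in poly(ethylene glycol) 400/H2O (1.8% NaCl) 1:1. Uteri excised 24 h after last injection, fixed in Bouin's solution, dried, weighed. Effect = uterus dry weight (mg)/body weight (g) × 100, expressed relative to vehicle and estrone standard (0.4 μg) as % estrogenic effect.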

[2] = target: T1, Estrogen receptor (Mus musculus); assay: Estrogenic effect in uterotrophic assay in mice at 100 nM/animal dose; how it was run: as §1
[3] = target: T1, Estrogen receptor (Mus musculus); assay: Estrogenic effect in uterotrophic assay in mice at 0.1 nM/animal dose; how it was run: as §1
[4] = target: T1, Estrogen receptor (Mus musculus); assay: Estrogenic effect in uterotrophic assay in mice at 1 nM/animal dose; how it was run: as §1
[5] = target: T1, Estrogen receptor (Mus musculus); assay: Estrogenic effect in uterotrophic assay in mice at 1000 nM/animal dose; how it was run: as §1

T1 sequence (O08537 whole entry, looked up): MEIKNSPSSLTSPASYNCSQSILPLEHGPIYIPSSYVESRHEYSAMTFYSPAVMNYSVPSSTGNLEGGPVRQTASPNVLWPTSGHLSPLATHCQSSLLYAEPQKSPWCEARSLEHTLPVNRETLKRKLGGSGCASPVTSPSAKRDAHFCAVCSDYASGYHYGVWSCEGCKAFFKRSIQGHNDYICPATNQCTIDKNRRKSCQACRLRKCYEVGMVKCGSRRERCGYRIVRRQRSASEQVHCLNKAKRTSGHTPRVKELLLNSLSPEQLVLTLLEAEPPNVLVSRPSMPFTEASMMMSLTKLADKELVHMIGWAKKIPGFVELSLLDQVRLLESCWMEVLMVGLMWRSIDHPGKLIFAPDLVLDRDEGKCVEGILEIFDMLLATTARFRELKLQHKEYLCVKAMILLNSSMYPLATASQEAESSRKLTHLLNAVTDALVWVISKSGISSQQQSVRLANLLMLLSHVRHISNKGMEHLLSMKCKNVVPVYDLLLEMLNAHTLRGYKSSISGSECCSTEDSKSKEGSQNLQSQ
T1 sequence (P19785 whole entry, looked up): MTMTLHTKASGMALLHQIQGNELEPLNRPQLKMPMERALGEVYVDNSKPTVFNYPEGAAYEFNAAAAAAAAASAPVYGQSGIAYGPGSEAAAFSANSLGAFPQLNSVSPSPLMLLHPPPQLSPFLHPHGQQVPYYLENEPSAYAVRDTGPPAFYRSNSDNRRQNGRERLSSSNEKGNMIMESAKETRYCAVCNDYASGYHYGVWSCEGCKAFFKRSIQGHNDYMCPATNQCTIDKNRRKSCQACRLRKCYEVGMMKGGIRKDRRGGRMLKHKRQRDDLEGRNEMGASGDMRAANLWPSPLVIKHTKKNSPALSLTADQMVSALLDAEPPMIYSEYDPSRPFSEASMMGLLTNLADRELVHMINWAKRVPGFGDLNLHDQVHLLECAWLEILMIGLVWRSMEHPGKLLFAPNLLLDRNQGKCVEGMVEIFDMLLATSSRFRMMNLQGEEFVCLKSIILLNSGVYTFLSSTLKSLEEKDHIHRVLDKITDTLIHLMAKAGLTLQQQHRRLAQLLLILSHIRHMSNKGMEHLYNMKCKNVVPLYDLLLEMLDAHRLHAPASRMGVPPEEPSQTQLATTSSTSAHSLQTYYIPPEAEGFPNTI

| Estrogenic effect [1] [%] | Estrogenic effect [2] [%] | Estrogenic effect [3] [%] | Estrogenic effect [4] [%] | Estrogenic effect [5] [%] | Structure (SMILES) |
| --- | --- | --- | --- | --- | --- |
| 135 | 100 | 0 | 38 | – | NC(CCC(N)c1c(Cl)cc(O)cc1Cl)c1c(Cl)cc(O)cc1Cl (stereo in doubt) |
| 140 | 156 | 22 | 93 | – | CCNC(CCC(N)c1c(Cl)cc(O)cc1Cl)c1c(Cl)cc(O)cc1Cl (stereo unspecified) |
| 78 | 142 | 0 | 0 | – | CCNC(CCC(NCC)c1c(Cl)cc(O)cc1Cl)c1c(Cl)cc(O)cc1Cl (racemic) |
| 3 | 12 | 0 | 0 | 72 | CNC(CCC(NC)c1c(Cl)cc(O)cc1Cl)c1c(Cl)cc(O)cc1Cl (racemic) |
| 13 | 10 | 0 | 0 | 21 | NC(CCC(N)c1c(Cl)cc(O)cc1Cl)c1c(Cl)cc(O)cc1Cl (racemic) |
| 140 | 128 | 61 | 125 | – | CCNC(CCC(NCC)c1c(Cl)cc(O)cc1Cl)c1c(Cl)cc(O)cc1Cl (stereo in doubt) |
| 139 | 127 | 0 | 47 | 47 | CNC(CCC(NC)c1c(Cl)cc(O)cc1Cl)c1c(Cl)cc(O)cc1Cl (stereo in doubt) |
